Active and inactive are the calls of the source. The calls are words filed in the database; no cut-off is given here.
Legend:
[1] = tested on: Caco-2; experiment: Antiproliferative activity against human Caco2 cells assessed as reduction in cell viability incubated for 72 hrs by MTT assay; format: functional, cell-based; details: Caco-2, 72 h
Procedure, shortened: (§1)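 Growth inhibition was read at 24, 48 and 72 h in U-2OS, Caco-2 and IMR-32 cells. EC50 values are the mean of n = 3 independent experiments ± SEM.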

[2] = tested on: Caco-2; experiment: Antiproliferative activity against human Caco2 cells assessed as reduction in cell viability incubated for 48 hrs by MTT assay; format: functional, cell-based; details: Caco-2, 48 h; procedure, shortened: as §1
[3] = tested on: IMR-32; experiment: Antiproliferative activity against human IMR32 cells assessed as reduction in cell viability incubated for 72 hrs by MTT assay; format: functional, cell-based; details: IMR-32, 72 h; procedure, shortened: as §1
[4] = tested on: U2OS; experiment: Antiproliferative activity against human U2OS cells assessed as reduction in cell viability incubated for 48 hrs by MTT assay; format: functional, cell-based; procedure, shortened: as §1
[5] = Induction of NO production in PBS buffer at 0.1 mM measured for 1 to 24 hrs by Griess method; format: functional
Procedure, shortened: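 Compound at 0.1 mM in 50 mM phosphate buffer, pH 7.4, incubated at 37 °C without l-cysteine. Released NO was measured as nitrite by the Griess method and given as % of the initial compound concentration at 1, 5 and 24 h. Values are the average of three independent experiments.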

[6] = Chemical stability of compound in HEPES assessed as compound hydrolysis at 500 ug/ml measured upto 24 hrs by HPLC-UV/MS analysis; format: physicochemical
[7] = tested on: IMR-32; experiment: Antiproliferative activity against human IMR32 cells assessed as reduction in cell viability incubated for 48 hrs by MTT assay; format: functional, cell-based; details: IMR-32, 48 h; procedure, shortened: as §1
[8] = tested on: Caco-2; experiment: Antiproliferative activity against human Caco2 cells assessed as reduction in cell viability incubated for 24 hrs by MTT assay; format: functional, cell-based; details: Caco-2, 24 h; procedure, shortened: as §1
[9] = Chemical stability of compound in DMSO assessed as compound hydrolysis at 500 ug/ml measured upto 24 hrs by HPLC-UV/MS analysis; format: physicochemical
[10] = tested on: U2OS; experiment: Antiproliferative activity against human U2OS cells assessed as reduction in cell viability incubated for 24 hrs by MTT assay; format: functional, cell-based; procedure, shortened: as §1
[11] = tested on: U2OS; experiment: Antiproliferative activity against human U2OS cells assessed as reduction in cell viability incubated for 72 hrs by MTT assay; format: functional, cell-based; procedure, shortened: as §1
[12] = tested on: IMR-32; experiment: Antiproliferative activity against human IMR32 cells assessed as reduction in cell viability incubated for 24 hrs by MTT assay; format: functional, cell-based; details: IMR-32, 24 h; procedure, shortened: as §1
[13] = Induction of NO production in PBS buffer at 0.1 mM in presence of L-cysteine measured for 1 to 24 hrs by Griess method; format: functional
Procedure, shortened: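 Griess assay for NO release: each compound at 0.1 mM in 50 mM phosphate buffer, pH 7.4, at 37 °C, with l-cysteine at 0.5 mM and at 5 mM. Nitrite yield is given as % of the initial compound concentration at 1 h, 5 h and 24 h. Values are the average of three independent experiments.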

[14] = Stability of compound in human plasma assessed as compound hydrolysis at 500 ug/ml measured upto 24 hrs by HPLC-UV/MS analysis; format: ADME, cell-free

EC50 [1] | EC50 [2] | EC50 [4] | Stability [6] | EC50 [8] | Stability [9] | EC50 [10] | EC50 [11] | Stability [14] | Compound | EC50 [3] | Activity [5] | EC50 [7] | EC50 [12] | Activity [13]
0.00447 µM | 0.00562 µM | 0.741 µM | Stable | 9.12 µM | Stable | 0.468 µM | 1 µM | Stable | CC(C)[C@@H]1NC(=O)[C@]2(C)CSC(=N2)c2csc(n2)CNC(=O)C[C@@H](/C=C/CCSC(=O)CCC(CO[N+](=O)[O-])O[N+](=O)[O-])OC1=O (some centres not stated) | 0.0501 µM | Active | 0.0617 µM | 0.0295 µM | Active
0.00813 µM | 0.038 µM | 0.309 µM | Stable | 11.2 µM | Stable | 1.95 µM | 0.17 µM | Stable | CC(C)[C@@H]1NC(=O)[C@]2(C)CSC(=N2)c2csc(n2)CNC(=O)C[C@@H](/C=C/CCSC(=O)CCCCO[N+](=O)[O-])OC1=O | 0.012 µM | Active | 0.0195 µM | 0.0151 µM | Active

Compound | EC50 [1] | EC50 [2] | EC50 [4] | Stability [6] | EC50 [8] | Stability [9] | EC50 [10] | EC50 [11] | Stability [14] | EC50 [3] | Activity [5] | EC50 [7] | EC50 [12] | Activity [13]
CCCCCCCC(=O)SCC/C=C/[C@@H]1CC(=O)NCc2nc(cs2)C2=N[C@@](C)(CS2)C(=O)N[C@@H](C(C)C)C(=O)O1 [LARGAZOLE] | 0.0145 µM | 0.759 µM | 0.372 µM |  | > 10000 µM |  | 20.4 µM | 0.331 µM |  | 0.0123 µM |  | 0.0302 µM | 0.0347 µM | 

From ChEMBL document CHEMBL4613302, “Synthesis and Antiproliferative Activity of Nitric Oxide-Donor Largazole Prodrugs” (ACS Med Chem Lett, 2020)
